Measurements published in ChEMBL document CHEMBL1124567, “2,4-Diamino-5-benzylpyrimidines and analogues as antibacterial agents. 11. Quinolylmethyl analogues with basic substituents conveying specificity” (J Med Chem, 1989).
In brackets after ≈: the same amount, converted by molar mass.

Legend:
[1] = Dissociation constant of compound at 25 degree C; assay type: physicochemical
[2] = Dissociation constent of compound at 20 degree C; assay type: ADME
Klebsiella pneumoniae = assay: Comparative in vitro antibacterial activity of compound with trimethoprim against Klebsiella pneumoniae CN3632; assay type: functional
Summary of the method: (§1)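 Activity is expressed relative to trimethoprim as the reference, with values above 1 meaning lower activity than the reference. Dilutions were threefold (1:3), and a difference of ± one dilution was not treated as significant.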

Pasteurella multocida = assay: Comparative in vitro antibacterial activity of compound with trimethoprim against Pasteurella multocida ATCC 6587; assay type: functional; summary of the method: as §1
Citrobacter freundii = assay: Comparative in vitro antibacterial activity of compound with trimethoprim against Citrobacter freundii 2200/77; assay type: functional; summary of the method: as §1
Proteus mirabilis = assay: Comparative in vitro antibacterial activity of compound with trimethoprim against Proteus mirabilis S2409; assay type: functional; summary of the method: as §1
Dihydrofolate reductase = molecular target: T1, Dihydrofolate reductase (Rattus norvegicus, UniProt Q920D2); assay: Inhibitory activity against Dihydrofolate reductase in rat liver; assay type: tissue-based; details: read-out: I50
T1 sequence (Q920D2 whole entry): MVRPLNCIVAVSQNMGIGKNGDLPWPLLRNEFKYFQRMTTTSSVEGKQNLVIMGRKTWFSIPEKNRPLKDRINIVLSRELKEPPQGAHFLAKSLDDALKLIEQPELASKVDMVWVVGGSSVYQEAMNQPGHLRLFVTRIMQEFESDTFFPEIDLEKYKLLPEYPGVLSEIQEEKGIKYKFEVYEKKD

Streptococcus agalactiae = assay: Comparative in vitro antibacterial activity of compound with trimethoprim against Streptococcus agalactiae CN1143; assay type: functional; summary of the method: as §1
[3] = Comparative in vitro antibacterial activity of compound with trimethoprim against Salmonella typhi CN512; assay type: functional, salmonella typhosa
Summary of the method: (§2)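 In vitro activity given as a ratio to trimethoprim, which is tested alongside; values above 1 mean lower activity than trimethoprim. Compounds were tested in serial 1:3 dilutions, and a difference of ±one dilution is treated as not significant.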

Shigella flexneri = assay: Comparative in vitro antibacterial activity of compound with trimethoprim against Shigella flexneri CN6007; assay type: functional; summary of the method: as §1
[4] = system: Bordetella bronchiseptica; assay: Comparative in vitro antibacterial activity of compound with trimethoprim against Bordetella bronchiseptica CN385; assay type: functional; summary of the method: as §1
Enterococcus faecalis = assay: Comparative in vitro antibacterial activity of compound with trimethoprim against Streptococcus faecalis CN478; assay type: functional; summary of the method: as §1
Serratia marcescens = assay: Comparative in vitro antibacterial activity of compound with trimethoprim against Serratia marcescens CN2398; assay type: functional; summary of the method: as §1
Vibrio cholerae = assay: Comparative in vitro antibacterial activity of compound with trimethoprim against Vibrio cholerae ATCC 14035; assay type: functional; summary of the method: as §2
Escherichia coli = assay: Comparative in vitro antibacterial activity of compound with trimethoprim against Escherichia coli CN314; assay type: functional; summary of the method: as §1
Streptococcus pyogenes = assay: Comparative in vitro antibacterial activity of compound with trimethoprim against Streptococcus pyogenes CN10; assay type: functional; summary of the method: as §1
Proteus vulgaris = assay: Comparative in vitro antibacterial activity of compound with trimethoprim against Proteus vulgaris CN329; assay type: functional; summary of the method: as §1
Salmonella typhimurium = assay: Comparative in vitro antibacterial activity of compound with trimethoprim against Salmonella Typhimurium S 8587; assay type: functional, Salmonella enterica subsp. enterica serovar Typhimurium; details: Salmonella enterica; summary of the method: as §1
Staphylococcus aureus = assay: Comparative in vitro antibacterial activity of compound with trimethoprim against Staphylococcus aureus CN491; assay type: functional; summary of the method: as §1
Klebsiella aerogenes = assay: Comparative in vitro antibacterial activity of compound with trimethoprim against Enterobacter aerogenes 2200/86; assay type: functional; summary of the method: as §1
[5] = system: Mycolicibacterium smegmatis; assay: Comparative in vitro antibacterial activity of compound with trimethoprim against Mycobacterium smegmatis S 3254; assay type: functional; summary of the method: as §1

Compound	pKa [1]	MIC (Klebsiella pneumoniae)	MIC (Pasteurella multocida)	MIC (Citrobacter freundii)	MIC (Proteus mirabilis)	IC50 (Dihydrofolate reductase)	MIC (Streptococcus agalactiae)	MIC [3]	MIC (Shigella flexneri)	MIC [4]	MIC (Enterococcus faecalis)	MIC (Serratia marcescens)	MIC (Vibrio cholerae)	MIC (Escherichia coli)	MIC (Streptococcus pyogenes)	MIC (Proteus vulgaris)	MIC (Salmonella typhimurium)	MIC (Staphylococcus aureus)	MIC (Klebsiella aerogenes)	MIC [5]	further results
Cc1cc(N2CCOCC2)nc2c(C)cc(Br)cc12	6.37	–	–	–	–	–	–	–	–	–	–	–	–	–	–	–	–	–	–	–	–
Brc1ccc2ncccc2c1	–	–	–	–	–	–	–	–	–	–	–	–	–	–	–	–	–	–	–	–	pKa [2]: 3.91
COc1cc(Cc2cnc(N)nc2N)cc2c(N(C)C)cc(C)nc12	–	> 300 µg/mL	100 µg/mL (≈ 295 µM)	> 300 µg/mL	> 30 µg/mL	70 µM	30 µg/mL (≈ 88.6 µM)	100 µg/mL (≈ 295 µM)	30 µg/mL (≈ 88.6 µM)	30 µg/mL (≈ 88.6 µM)	100 µg/mL (≈ 295 µM)	> 300 µg/mL	10 µg/mL (≈ 29.5 µM)	> 10 µg/mL	10 µg/mL (≈ 29.5 µM)	> 100 µg/mL	100 µg/mL (≈ 295 µM)	30 µg/mL (≈ 88.6 µM)	300 µg/mL (≈ 886 µM)	100 µg/mL (≈ 295 µM)	–
COc1cc(C)nc2c(OC)cc(Cc3cnc(N)nc3N)cc12	–	10 µg/mL (≈ 30.7 µM)	3 µg/mL (≈ 9.22 µM)	3 µg/mL (≈ 9.22 µM)	10 µg/mL (≈ 30.7 µM)	49 µM	1 µg/mL (≈ 3.07 µM)	10 µg/mL (≈ 30.7 µM)	3 µg/mL (≈ 9.22 µM)	10 µg/mL (≈ 30.7 µM)	1 µg/mL (≈ 3.07 µM)	3 µg/mL (≈ 9.22 µM)	1 µg/mL (≈ 3.07 µM)	3 µg/mL (≈ 9.22 µM)	0.3 µg/mL (≈ 0.922 µM)	3 µg/mL (≈ 9.22 µM)	3 µg/mL (≈ 9.22 µM)	0.3 µg/mL (≈ 0.922 µM)	10 µg/mL (≈ 30.7 µM)	3 µg/mL (≈ 9.22 µM)	–
COc1cc(C)c2cc(Cc3cnc(N)nc3N)cc(C)c2n1	–	10 µg/mL (≈ 32.3 µM)	10 µg/mL (≈ 32.3 µM)	30 µg/mL (≈ 97 µM)	10 µg/mL (≈ 32.3 µM)	62 µM	1 µg/mL (≈ 3.23 µM)	10 µg/mL (≈ 32.3 µM)	30 µg/mL (≈ 97 µM)	100 µg/mL (≈ 323 µM)	1 µg/mL (≈ 3.23 µM)	10 µg/mL (≈ 32.3 µM)	3 µg/mL (≈ 9.7 µM)	10 µg/mL (≈ 32.3 µM)	3 µg/mL (≈ 9.7 µM)	30 µg/mL (≈ 97 µM)	30 µg/mL (≈ 97 µM)	1 µg/mL (≈ 3.23 µM)	30 µg/mL (≈ 97 µM)	3 µg/mL (≈ 9.7 µM)	–
Cc1cc(N(C)C)nc2ccc(Br)cc12	7.34	–	–	–	–	–	–	–	–	–	–	–	–	–	–	–	–	–	–	–	–
COc1cc(C)c2cc(Br)cc(C)c2n1	2.96	–	–	–	–	–	–	–	–	–	–	–	–	–	–	–	–	–	–	–	–
CCCCCc1cc(OC)c2cc(Cc3cnc(N)nc3N)cc(OC)c2n1	–	30 µg/mL (≈ 78.6 µM)	10 µg/mL (≈ 26.2 µM)	10 µg/mL (≈ 26.2 µM)	30 µg/mL (≈ 78.6 µM)	–	0.3 µg/mL (≈ 0.786 µM)	30 µg/mL (≈ 78.6 µM)	30 µg/mL (≈ 78.6 µM)	10 µg/mL (≈ 26.2 µM)	1 µg/mL (≈ 2.62 µM)	30 µg/mL (≈ 78.6 µM)	3 µg/mL (≈ 7.86 µM)	10 µg/mL (≈ 26.2 µM)	3 µg/mL (≈ 7.86 µM)	100 µg/mL (≈ 262 µM)	30 µg/mL (≈ 78.6 µM)	0.3 µg/mL (≈ 0.786 µM)	10 µg/mL (≈ 26.2 µM)	10 µg/mL (≈ 26.2 µM)	–
Cc1cc(N(C)C)nc2c(C)cc(Cc3cnc(N)nc3N)cc12	–	3 µg/mL (≈ 9.3 µM)	3 µg/mL (≈ 9.3 µM)	10 µg/mL (≈ 31 µM)	10 µg/mL (≈ 31 µM)	280 µM	1 µg/mL (≈ 3.1 µM)	3 µg/mL (≈ 9.3 µM)	10 µg/mL (≈ 31 µM)	30 µg/mL (≈ 93 µM)	1 µg/mL (≈ 3.1 µM)	10 µg/mL (≈ 31 µM)	1 µg/mL (≈ 3.1 µM)	10 µg/mL (≈ 31 µM)	3 µg/mL (≈ 9.3 µM)	10 µg/mL (≈ 31 µM)	10 µg/mL (≈ 31 µM)	1 µg/mL (≈ 3.1 µM)	10 µg/mL (≈ 31 µM)	3 µg/mL (≈ 9.3 µM)	–
